We go through 9 molecules from ChEMBL document CHEMBL1926652, “Effect of 2',6'-dimethyl-L-tyrosine (Dmt) on pharmacological activity of cyclic endomorphin-2 and morphiceptin analogs” (Bioorg Med Chem, 2011).

pIC50: −log10 of the molar value. The source made the active and inactive calls. Where a SMILES comes first, the peptide text is derived from it. Bridges are numbered along the chain shown (N, C = ends). [ ]: non-standard residue; d: D form. Dmt = Cc1cc(O)cc(C)c1C[C@H](N)C(=O)O

One data set deals with Mu-type opioid receptor (Rattus norvegicus, UniProt P33535). The data set can be described thus: Displacement of [3H]DAMGO from Wistar rat mu opioid receptor by liquid scintillation counting. In outline:
(§1)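 Crude membranes from Wistar rat brain incubated with [3H]DAMGO for mu or [3H][Ile5,6]deltorphin-2 for delta. Non-specific binding defined with naloxone. Reaction ended by rapid filtration on GF/B strips soaked in 0.5% […], then two ice-cold Tris-HCl washes. Bound radioactivity counted by liquid scintillation after overnight extraction. IC50 from three independent experiments in duplicate; ratio is delta IC50/mu IC50.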
(Displacement assays read how much labelled ligand stays bound in the presence of the test substance.)

The subject of data set [1] is Mus musculus. The data set can be described thus: Antinociceptive activity in icv dosed in Swiss albino mouse assessed as rearing latency by hot plate method. It counts as functional, organism-based. A digest of the protocol:
(§2)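 Male Swiss albino mice (20–26 g), 10 per group. Peptides dissolved in DMSO, diluted in saline, given i.c.v. with a Hamilton syringe and 0.5 mm needle, 5 min before testing in dose–response runs. Mouse confined by a plastic cylinder on a 55 °C hot plate. Latencies to paw licking, rearing and jumping recorded, 240 s cut-off. %MPE = (t1−t0)/(t2−t0)×100. ED50 derived from dose–response.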
Background: Thermal pain tests record how soon the animal reacts.

Data set [2] in a line: Half life in Wistar rat brain at 0.5 mM by RP-HPLC analysis. It is filed as ADME, tissue-based. A digest of the protocol: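 Pooled rat brains homogenized in 20 volumes of 50 mM Tris-HCl, pH 7.4. Homogenate at 10 mg protein/ml incubated with an equal volume of 0.5 mM peptide at 37 °C for 0–60 min. Reaction stopped on ice with 1 M HCl, then centrifuged at 20,000g. Three experiments in duplicate.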

Data set [3] addresses Delta-type opioid receptor (Rattus norvegicus, UniProt P33533). Briefly: Displacement of [3H][Ile5,6]deltorphin 2 from delta opioid receptor in Wistar rat brain membrane by liquid scintillation counting. It counts as cell membranes. In outline:
as §1

Data set [4] concerns Mus musculus. Briefly: Antinociceptive activity in icv dosed in Swiss albino mouse assessed as jumping latency by hot plate method. It counts as functional. A digest of the protocol: as §2
Data set [5] relates to Mus musculus. Briefly: Antinociceptive activity in icv dosed in Swiss albino mouse assessed as paw licking latency by hot plate method. It is filed as functional, organism-based. In outline: as §2
For another data set, the species on record is Rattus norvegicus. The data set can be described thus: Selectivity ratio of IC50 for delta opioid receptor in Wistar rat brain membrane to IC50 for mu opioid receptor in Wistar rat brain membrane. It is filed as cell membranes. A digest of the protocol:
as §1

Data set [6] concerns Mus musculus. Briefly: Antinociceptive activity in icv dosed Swiss albino mouse assessed as jumping latency at 3 ug, icv up to 90 mins by hot plate method. It is filed as functional, organism-based. A digest of the protocol: as §2
For data set [7], the system named is Mus musculus. The data set can be described thus: Antinociceptive activity in Swiss albino mouse assessed as jumping latency at 3 ug, icv after 5 to 10 mins by hot plate method. It counts as functional, organism-based. In outline: as §2
Data set [8] has as its system Mus musculus. Briefly: Antinociceptive activity in Swiss albino mouse assessed as jumping latency at 10 ug, icv after 5 to 10 mins by hot plate method. It counts as functional, organism-based. In outline: as §2
In data set [9] the test system is Mus musculus. Briefly: Antinociceptive activity in Swiss albino mouse assessed as jumping latency at 10 ug, icv up to 90 mins by hot plate method. It counts as functional, organism-based. A digest of the protocol:
as §2

For another data set, the system named is Brain. The data set can be described thus: Drug uptake in Swiss albino mouse brain 0.01 to 1 mg/kg, iv. It is filed as ADME, organism-based. Further details: dose 0.01-1 mg/kg, route intravenous. The following applies: in vivo. A digest of the protocol:
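Blood–brain barrier passage judged in vivo. Peptides at 0.01 and 1 mg/kg were injected intravenously into male Swiss albino mice 30 min before a 55 °C hot plate test. Paw licking, rearing and jumping latencies recorded with a 240 s cut-off and expressed as %MPE.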

The species entered for data set [10] is Mus musculus. The data set can be described thus: Antinociceptive activity in Swiss albino mouse assessed as jumping latency at 3 ng by hot plate method in presence of beta funaltrexamine. It is filed as functional, organism-based. In outline: (§3)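 Hot plate test at 55 °C in male Swiss albino mice, 10 per group, with jumping latency read and a 240 s cut-off. Antagonists were given i.c.v.: beta-funaltrexamine, naltrindole at 1 µg/animal, nor-binaltorphimine at 5 µg/animal. Agonist peptides were given i.c.v. at 3 ng/animal. Inhibition of jumping expressed as %MPE.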

Data set [11] has as its system Mus musculus. Briefly: Antinociceptive activity in Swiss albino mouse assessed as jumping latency at 10 ng, icv up to 30 mins by hot plate method. It is filed as functional, organism-based. In outline:
as §2

The species entered for data set [12] is Mus musculus. The data set can be described thus: Antinociceptive activity in Swiss albino mouse assessed as jumping latency at 3 ng by hot plate method in presence of norbinaltorphimine. It is filed as functional, organism-based. A digest of the protocol: as §3
For data set [13], the species on record is Mus musculus. Briefly: Antinociceptive activity in Swiss albino mouse assessed as jumping latency at 3 ng by hot plate method in presence of naltrindole. It counts as functional, organism-based. A digest of the protocol:
as §3

Chain of Mu-type opioid receptor (P33535 whole entry): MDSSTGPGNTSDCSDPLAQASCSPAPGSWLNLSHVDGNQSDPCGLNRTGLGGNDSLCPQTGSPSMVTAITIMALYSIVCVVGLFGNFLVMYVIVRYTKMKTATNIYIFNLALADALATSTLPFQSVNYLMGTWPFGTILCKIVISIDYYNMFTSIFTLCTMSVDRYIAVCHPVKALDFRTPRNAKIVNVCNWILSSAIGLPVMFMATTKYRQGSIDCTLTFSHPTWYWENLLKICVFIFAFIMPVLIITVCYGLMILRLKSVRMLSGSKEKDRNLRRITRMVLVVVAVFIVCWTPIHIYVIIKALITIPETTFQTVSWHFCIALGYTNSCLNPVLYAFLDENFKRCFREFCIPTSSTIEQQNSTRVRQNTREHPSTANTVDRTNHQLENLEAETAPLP
Chain of Delta-type opioid receptor (P33533 whole entry): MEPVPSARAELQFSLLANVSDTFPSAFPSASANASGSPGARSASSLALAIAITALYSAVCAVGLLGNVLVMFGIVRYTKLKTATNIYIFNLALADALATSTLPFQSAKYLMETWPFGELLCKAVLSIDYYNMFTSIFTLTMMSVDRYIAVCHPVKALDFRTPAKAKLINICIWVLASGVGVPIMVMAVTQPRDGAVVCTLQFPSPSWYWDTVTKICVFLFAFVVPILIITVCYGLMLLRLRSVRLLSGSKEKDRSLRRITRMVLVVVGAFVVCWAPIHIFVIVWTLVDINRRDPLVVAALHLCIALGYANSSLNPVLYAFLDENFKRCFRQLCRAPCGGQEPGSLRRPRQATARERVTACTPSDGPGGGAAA

Turning to `NC(=O)[C@@H]1CC(=O)NCCCC[C@@H](NC(=O)[C@@H](N)Cc2ccc(O)cc2)C(=O)N[C@@H](Cc2ccccc2)C(=O)N2CCC[C@@H]2C(=O)N1`, the pIC50 (commonly −log10 of the IC50, conventionally taken in molar units) is 7.05 on Mu-type opioid receptor and below 6.00 in data set [3]. Moreover, the Activity result with Mus musculus [1], in the data set with Mus musculus [4] and in the data set on Mus musculus [5] was “Dose-dependent effect” each time. Moreover, in data set [2], the half-life (usually the time in which the quantity being followed falls by half) at 500 µM came to 1.95 h. Further, the ED50 in the data set with Mus musculus [4] stood at 0.02 µg. For the same molecule, the Ratio IC50 in the data set listed under Rattus norvegicus was above 11.2.

On to `NC(=O)[C@@H]1CCCCNC(=O)C[C@@H](NC(=O)[C@@H](N)Cc2ccc(O)cc2)C(=O)N[C@@H](Cc2ccccc2)C(=O)N2CCC[C@@H]2C(=O)N1`, for which the pIC50 is 7.82 on Mu-type opioid receptor and below 6.00 in [3]. Moreover, the Activity entry in the data set with Mus musculus [1], in the data set with Mus musculus [4] and in the data set on Mus musculus [5] was “Dose-dependent effect” throughout. The half-life at 500 µM in data set [2] came out at 1.05 h. For the same molecule, the ED50 with Mus musculus [4] came to 0.07 µg. Further, in the data set filed under Rattus norvegicus, the Ratio IC50 was above 65.3.

For `NC(=O)[C@H](Cc1ccccc1)NC(=O)[C@H](Cc1ccccc1)NC(=O)[C@@H]1CCCN1C(=O)[C@@H](N)Cc1ccc(O)cc1` [ENDOMORPHIN 2], the Activity entry with Mus musculus [1], in the data set with Mus musculus [4] and with Mus musculus [5] was “Dose-dependent effect” in each case. Besides, in data set [2], the half-life at 500 µM came out at 0.238 h. In addition, the outcome in the data set with Mus musculus [6] and with Mus musculus [7] was Active. Besides, in the data set with Mus musculus [4], the ED50 is 5.48 µg.

As for `CC(C)[C@H](NC(=O)[C@H](CCC(=O)O)NC(=O)[C@H](Cc1ccccc1)NC(=O)[C@H](C)NC(=O)[C@@H](N)Cc1ccc(O)cc1)C(=O)N[C@H](C(=O)NCC(=O)O)C(C)C` [DELTORPHINE II], in [3], the pIC50 is 10.10.

Regarding `NC(=O)[C@@H]1CCCN1C(=O)[C@H](Cc1ccccc1)NC(=O)[C@@H]1CCCN1C(=O)[C@@H](N)Cc1ccc(O)cc1` [MORPHICEPTIN] (H-YPFP-NH2), the pIC50 at Mu-type opioid receptor was 7.25; in data set [3] it was below 6.00. The Activity entry in the data set on Mus musculus [1], with Mus musculus [4] and with Mus musculus [5] was “Dose-dependent effect” in each case. In data set [2], this molecule yielded a half-life at 500 µM of 0.278 h. Further, in the data set with Mus musculus [4], the ED50 came out at 5.11 µg. For the same molecule, the outcome in the data set on Mus musculus [8] and in the data set with Mus musculus [9] was Active. In addition, in the data set listed under Rattus norvegicus, the Ratio IC50 was above 17.7.

With `Cc1cc(O)cc(C)c1C[C@H](N)C(=O)N[C@@H]1CC(=O)NCCCC[C@@H](C(N)=O)NC(=O)[C@H]2CCCN2C(=O)[C@H](Cc2ccccc2)NC1=O`, the pIC50 is 8.36 at Mu-type opioid receptor and 7.23 in [3]. The Drug uptake entry in the data set on Brain was “Not Active”. The Activity result with Mus musculus [1], in the data set with Mus musculus [4] and in the data set with Mus musculus [5] was “Dose-dependent effect” each time. In addition, the outcome in the data set filed under Mus musculus [10] was inactive. The molecule further registered a half-life at 500 µM in data set [2] of 10.4 h. The outcome with Mus musculus [11], in the data set filed under Mus musculus [12] and in the data set listed under Mus musculus [13] was Active. Besides, the ED50 with Mus musculus [4] is below 0.01 µg. Besides, the Ratio IC50 in the data set filed under Rattus norvegicus worked out at 13.2.

On to `Cc1cc(O)cc(C)c1C[C@H](N)C(=O)N[C@@H]1CCCCNC(=O)C[C@@H](C(N)=O)NC(=O)[C@H]2CCCN2C(=O)[C@H](Cc2ccccc2)NC1=O`, for which the pIC50 at Mu-type opioid receptor was 8.25; in data set [3] it was 6.88. Also, the Drug uptake entry in the data set on Brain was “Not Active”. Besides, the Activity result with Mus musculus [1], in the data set on Mus musculus [4] and in the data set with Mus musculus [5] was “Dose-dependent effect” in each case. Also, the result in the data set filed under Mus musculus [10] was inactive. This molecule also gave a half-life at 500 µM in data set [2] above 16.7 h. In addition, the result with Mus musculus [11], in the data set filed under Mus musculus [12] and in the data set listed under Mus musculus [13] was Active. Also, in the data set on Mus musculus [4], the ED50 is below 0.01 µg. Besides, the Ratio IC50 in the data set listed under Rattus norvegicus worked out at 23.5.

Consider `NC(=O)[C@@H]1CC(=O)NCCCC[C@@H](NC(=O)[C@@H](N)Cc2ccc(O)cc2)C(=O)N[C@@H](Cc2ccccc2)C(=O)N[C@@H](Cc2ccccc2)C(=O)N1` (H-Y[dK]FFD-NH2; lactam 2-5), for which the results for the pIC50 (on Mu-type opioid receptor; in data set [3]) were 9.25 and 6.55, respectively. In addition, the Activity entry with Mus musculus [1], in the data set on Mus musculus [4] and in the data set with Mus musculus [5] was “Dose-dependent effect” in each case. The half-life at 500 µM in data set [2] is 6.05 h. In addition, in the data set on Mus musculus [4], the ED50 stood at 0.05 µg. For the same molecule, the Ratio IC50 in the data set listed under Rattus norvegicus is 498.

Consider `Cc1cc(O)cc(C)c1C[C@H](N)C(=O)N[C@@H]1CCCCNC(=O)C[C@@H](C(N)=O)NC(=O)[C@H](Cc2ccccc2)NC(=O)[C@H](Cc2ccccc2)NC1=O` (H-[Dmt][dK]FFD-NH2; lactam 2-5), for which the pIC50 is 9.59 on Mu-type opioid receptor and 6.40 in data set [3]. In addition, the Activity entry with Mus musculus [1], with Mus musculus [4] and in the data set on Mus musculus [5] was “Dose-dependent effect” in each case. Besides, the half-life at 500 µM in data set [2] was above 16.7 h. Further, the ED50 with Mus musculus [4] is 0.02 µg. In the data set listed under Rattus norvegicus, the Ratio IC50 is above 1000.
